Assay results: ChEMBL document CHEMBL1153534, “Design and synthesis of androgen receptor antagonists with bulky side chains for overcoming antiandrogen resistance” (J Med Chem, 2009)
Activity calls are given as the source filed them. The calls are words filed in the database; no cut-off is given here.

How the values were obtained:
PC-3 [1] = assay: Cytotoxicity against human PC3 cells after 72 hrs by MTT assay; assay type: functional, cell-based; settings: Homo sapiens, PC-3, 72 h; read-out: IC50
[2] = molecular target: T1, Androgen receptor (Homo sapiens) (UniProt P10275); assay: Activity in human PC3 cells expressing wild-type androgen receptor assessed as ARE-dependent transactivation at 0.1 uM after 24 hrs by luciferase reporter gene assay in absence of DHT; assay type: cell-based; settings: PC-3
T1 sequence (whole entry): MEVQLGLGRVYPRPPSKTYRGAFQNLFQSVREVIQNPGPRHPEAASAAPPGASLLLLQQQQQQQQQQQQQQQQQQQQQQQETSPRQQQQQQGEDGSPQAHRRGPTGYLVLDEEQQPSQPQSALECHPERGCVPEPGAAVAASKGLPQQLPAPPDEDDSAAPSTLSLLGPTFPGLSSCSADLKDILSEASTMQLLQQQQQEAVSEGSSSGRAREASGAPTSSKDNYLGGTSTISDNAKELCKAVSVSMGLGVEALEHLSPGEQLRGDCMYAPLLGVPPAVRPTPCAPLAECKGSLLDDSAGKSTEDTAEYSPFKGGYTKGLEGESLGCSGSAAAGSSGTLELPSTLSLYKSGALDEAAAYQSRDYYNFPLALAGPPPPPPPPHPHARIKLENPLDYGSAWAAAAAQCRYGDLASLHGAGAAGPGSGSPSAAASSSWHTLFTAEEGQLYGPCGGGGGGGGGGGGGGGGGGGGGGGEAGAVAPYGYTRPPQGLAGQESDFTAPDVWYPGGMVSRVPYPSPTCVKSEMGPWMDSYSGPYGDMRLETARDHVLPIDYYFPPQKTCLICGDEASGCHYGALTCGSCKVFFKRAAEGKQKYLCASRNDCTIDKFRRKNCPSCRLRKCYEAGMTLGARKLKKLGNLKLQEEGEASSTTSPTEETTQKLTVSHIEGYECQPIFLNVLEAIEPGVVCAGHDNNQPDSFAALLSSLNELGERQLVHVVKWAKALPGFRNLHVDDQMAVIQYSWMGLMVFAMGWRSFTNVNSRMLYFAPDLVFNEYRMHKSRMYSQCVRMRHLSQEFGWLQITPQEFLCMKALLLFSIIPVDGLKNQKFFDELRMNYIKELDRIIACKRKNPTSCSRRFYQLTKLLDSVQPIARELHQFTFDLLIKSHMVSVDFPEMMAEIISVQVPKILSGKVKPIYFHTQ
Summary of the method: (§1)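 PC-3 cells, which lack endogenous AR, transiently transfected with plasmids expressing human AR (WT, T877A, W741C or H874Y) plus an ARE-driven MMTV-luc reporter. Cells were treated with or without 0.1 nM DHT. Firefly luciferase was standardized to a Renilla control and normalized to the 0.1 nM DHT signal. Mean ± sd.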

PC-3 [3] = assay: Activity in human PC3 cells expressing androgen receptor H874Y mutant assessed as ARE-dependent transactivation at 1 uM after 24 hrs by luciferase reporter gene assay in absence of DHT; assay type: cell-based; summary of the method: as §1
[4] = molecular target: T1, Androgen receptor (Homo sapiens); assay: Antiandrogenic activity in human PC3 cells expressing wild-type androgen receptor assessed as inhibition of DHT-induced ARE-dependent transactivation at 1 uM after 24 hrs by luciferase reporter gene assay; assay type: cell-based; settings: PC-3; summary of the method: as §1
LNCaP = assay: Suppression of DHT-stimulated growth of human LNCAP cells after 72 hrs with increasing concentration of DHT; assay type: functional, cell-based
[5] = molecular target: T2, Progesterone receptor (Homo sapiens) (UniProt P06401); assay: Antagonist activity at human PR B-form expressed in human PC3 cells assessed as inhibition of R5020-induced transactivation at 0.1 uM after 24 hrs by luciferase reporter gene assay; assay type: functional, cell-based; settings: PC-3
T2 sequence (whole entry): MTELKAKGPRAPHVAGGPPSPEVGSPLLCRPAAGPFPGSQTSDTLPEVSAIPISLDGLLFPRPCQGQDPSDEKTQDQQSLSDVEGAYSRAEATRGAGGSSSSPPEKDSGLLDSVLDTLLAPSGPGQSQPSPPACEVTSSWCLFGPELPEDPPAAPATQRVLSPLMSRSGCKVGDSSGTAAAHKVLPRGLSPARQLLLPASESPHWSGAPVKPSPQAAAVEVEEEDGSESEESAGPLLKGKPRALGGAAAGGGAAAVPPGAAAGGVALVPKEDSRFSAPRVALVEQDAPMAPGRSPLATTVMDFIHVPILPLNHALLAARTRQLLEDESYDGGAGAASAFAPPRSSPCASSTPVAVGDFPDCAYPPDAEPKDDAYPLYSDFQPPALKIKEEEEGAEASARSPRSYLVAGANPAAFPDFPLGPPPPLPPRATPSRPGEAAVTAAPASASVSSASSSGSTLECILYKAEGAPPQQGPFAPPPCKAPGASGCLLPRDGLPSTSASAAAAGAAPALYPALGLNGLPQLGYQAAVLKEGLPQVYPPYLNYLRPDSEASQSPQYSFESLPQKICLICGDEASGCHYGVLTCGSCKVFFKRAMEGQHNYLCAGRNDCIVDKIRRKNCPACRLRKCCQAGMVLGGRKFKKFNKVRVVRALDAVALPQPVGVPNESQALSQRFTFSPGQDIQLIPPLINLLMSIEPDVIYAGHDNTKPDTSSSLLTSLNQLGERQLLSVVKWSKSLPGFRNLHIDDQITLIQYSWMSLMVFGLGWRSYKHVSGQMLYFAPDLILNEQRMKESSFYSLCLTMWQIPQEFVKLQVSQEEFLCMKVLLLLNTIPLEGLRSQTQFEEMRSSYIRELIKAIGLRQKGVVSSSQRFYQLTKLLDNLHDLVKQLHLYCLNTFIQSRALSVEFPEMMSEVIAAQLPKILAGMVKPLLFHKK
Summary of the method: (§2)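 PC-3 cells carrying a luciferase reporter for transactivation by the human PR B form. Antagonist mode used 10 nM R5020 as the agonist. Agonist mode ran in the absence of R5020. Luciferase read-out.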

[6] = molecular target: T2, Progesterone receptor (Homo sapiens); assay: Antagonist activity at human PR B-form expressed in human PC3 cells assessed as inhibition of R5020-induced transactivation at 1 uM after 24 hrs by luciferase reporter gene assay; assay type: functional, cell-based; settings: PC-3; summary of the method: as §2
[7] = molecular target: T2, Progesterone receptor (Homo sapiens); assay: Agonist activity at human PR B-form expressed in human PC3 cells assessed as receptor transactivation at 0.1 uM after 24 hrs by luciferase reporter gene assay; assay type: functional, cell-based; settings: PC-3; summary of the method: as §2

Activity [2]: inactive
Activity [4]: Active
Activity [5]: inactive
Activity [6]: inactive
Activity [7]: inactive
SMILES: COc1cc(/C=C(\C(=O)/C=C/C2=C(C)CCCC2(C)C)C(=O)/C=C/c2ccc(O)c(OC)c2)ccc1O
IC50 (PC-3 [1]): 4.2 µM
Activity (PC-3 [3]): inactive
Activity (LNCaP): inactive
